Source: ChEMBL document CHEMBL1123503, “Synthesis and biological activity of 3-amino-5-(3,5-diamino-6-chloropyrazin-2-yl)-1,2,4-oxadiazole: an amiloride prodrug” (1986)

How the values were obtained:
Rattus norvegicus [1] = experiment: Compound was evaluated for diuretic activity determined by the ability to induce electrolytic excretion (Na+) at a time period of 0-24 hr for dose 9 mg/kg; type: functional, Urine
In short: (§1)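 Female Sprague-Dawley rats weighing 160-170 g were dosed orally at 3, 9, 27 or 81 mg/kg, housed three per cage, with three cages per dose. Urinary Na+, K+ and Cl- (mequiv × 100) and urine volume (mL) were measured over 0-5 h and 0-24 h after dosing. A placebo group was run alongside.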

Rattus norvegicus [2] = experiment: Compound was evaluated for diuretic activity determined by the ability to induce electrolytic excretion (Na+) at a time period of 0-24 hr for dose 3 mg/kg; type: functional, Urine; in short: as §1
Rattus norvegicus [3] = experiment: Compound was evaluated for diuretic activity determined by the ability to induce electrolytic excretion (K+) at a time period of 0-5 hr for dose 3 mg/kg; type: functional, Urine; in short: as §1
Rattus norvegicus [4] = experiment: Compound was evaluated for diuretic activity determined by the ability to induce electrolytic excretion (Cl-) at a time period of 0-5 hr for dose 27 mg/kg; type: functional, Urine; in short: as §1
Rattus norvegicus [5] = experiment: Compound was evaluated for diuretic activity determined by the ability to induce electrolytic excretion (Na+) at a time period of 0-5 hr for dose 27 mg/kg; type: functional, Urine; in short: as §1
Rattus norvegicus [6] = experiment: Compound was evaluated for diuretic activity determined by the ability to induce electrolytic excretion (Cl-) at a time period of 0-24 hr for dose 27 mg/kg; type: functional, Urine; in short: as §1
Rattus norvegicus [7] = experiment: Compound was evaluated for diuretic activity determined by the ability to induce electrolytic excretion (K+) at a time period of 0-5 hr for dose 81 mg/kg; type: functional, Urine; in short: as §1
Rattus norvegicus [8] = experiment: Urine volumes was determined in Sprague-Dawley rats at time period of 0-5 hours at 81 mg/kg; type: functional
In short: (§2)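 Female Sprague-Dawley rats (160-170 g) were dosed orally at 3-81 mg/kg, with a placebo group. Housing was three rats per cage and three cages per dose. Urinary Na+, K+ and Cl- (mequiv × 100) and urine volume were measured over 0-5 h and 0-24 h.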

Rattus norvegicus [9] = experiment: Compound was evaluated for diuretic activity determined by the ability to induce electrolytic excretion (Na+) at a time period of 0-24 hr for dose 27 mg/kg; type: functional, Urine; in short: as §1
Rattus norvegicus [10] = experiment: Urine volumes was determined in Sprague-Dawley rats at time period of 0-5 hours at 27 mg/kg; type: functional; in short: as §2
Rattus norvegicus [11] = experiment: Compound was evaluated for diuretic activity determined by the to induce electrolytic excretion (Cl-) at a time period of 0-24 hr for dose 81 mg/kg; type: functional, Urine; in short: as §1
Rattus norvegicus [12] = experiment: Compound was evaluated for diuretic activity determined by the ability to induce electrolytic excretion (Cl-) at a time period of 0-5 hr for dose 9 mg/kg; type: functional, Urine; in short: as §1
Rattus norvegicus [13] = experiment: Compound was evaluated for diuretic activity determined by the ability to induce electrolytic excretion (K+) at a time period of 0-24 hr for dose 3 mg/kg; type: functional, Urine; in short: as §1
Rattus norvegicus [14] = experiment: Compound was evaluated for diuretic activity determined by the ability to induce electrolytic excretion (K+) at a time period of 0-24 hr for dose 9 mg/kg; type: functional, Urine; in short: as §1
Rattus norvegicus [15] = experiment: Urine volumes was determined in Sprague-Dawley rats at time period of 0-5 hours at 9 mg/kg; type: functional; in short: as §2
Rattus norvegicus [16] = experiment: Compound was evaluated for diuretic activity determined by the ability to induce electrolytic excretion (Na+) at a time period of 0-5 hr for dose 3 mg/kg; type: functional, Urine; in short: as §1
Rattus norvegicus [17] = experiment: Compound was evaluated for diuretic activity determined by the ability to induce electrolytic excretion (Na+) at a time period of 0-5 hr for dose 81 mg/kg; type: functional, Urine; in short: as §1
Rattus norvegicus [18] = experiment: Compound was evaluated for diuretic activity determined by the ability to induce electrolytic excretion (Cl-) at a time period of 0-24 hr for dose 3 mg/kg; type: functional, Urine; in short: as §1
Rattus norvegicus [19] = experiment: Compound was evaluated for diuretic activity determined by the ability to induce electrolytic excretion (Na+) at a time period of 0-5 hr for dose 9 mg/kg; type: functional, Urine; in short: as §1
Rattus norvegicus [20] = experiment: Compound was evaluated for diuretic activity determined by the ability to induce electrolytic excretion (K+) at a time period of 0-5 hr for dose 27 mg/kg; type: functional, Urine; in short: as §1
Rattus norvegicus [21] = experiment: Compound was evaluated for diuretic activity determined by the ability to induce electrolytic excretion (Na+) at a time period of 0-24 hr for dose 81 mg/kg; type: functional, Urine; in short: as §1
Rattus norvegicus [22] = experiment: Compound was evaluated for diuretic activity determined by the ability to induce electrolytic excretion (Cl-) at a time period of 0-5 hr for dose 81 mg/kg; type: functional, Urine; in short: as §1
Rattus norvegicus [23] = experiment: Compound was evaluated for diuretic activity determined by the ability to induce electrolytic excretion (K+) at a time period of 0-24 hr for dose 27 mg/kg; type: functional, Urine; in short: as §1
Rattus norvegicus [24] = experiment: Compound was evaluated for diuretic activity determined by the ability to induce electrolytic excretion (K+) at a time period of 0-24 hr for dose 81 mg/kg; type: functional, Urine; design: unit: mequiv × 100; in short: as §1
Rattus norvegicus [25] = experiment: Urine volumes was determined in Sprague-Dawley rats at time period of 0-5 hours at 3 mg/kg; type: functional; in short: as §2
Rattus norvegicus [26] = experiment: Compound was evaluated for diuretic activity determined by the ability to induce electrolytic excretion (Cl-) at a time period of 0-24 hr for dose 9 mg/kg; type: functional, Urine; in short: as §1
Rattus norvegicus [27] = experiment: Compound was evaluated for diuretic activity determined by the ability to induce electrolytic excretion (K+) at a time period of 0-5 hr for dose 9 mg/kg; type: functional, Urine; in short: as §1
Rattus norvegicus [28] = experiment: Compound was evaluated for diuretic activity determined by the ability to induce electrolytic excretion (Cl-) at a time period of 0-5 hr for dose 3 mg/kg; type: functional, Urine; in short: as §1
Rattus norvegicus [29] = experiment: Urine volumes in Sprague-Dawley rats was determined at time period of 0-5 hours at 81 mg/kg; type: functional; in short: as §1
Canis familiaris [30] = experiment: Diuretic activity in mongrel dog was determined by the ability to induce electrolytic excretion (Na+) at a time period of 0-5 hr after administration of 5 mg/kg dose.
Canis familiaris [31] = experiment: Diuretic activity in mongrel dog was determined by the ability to induce electrolytic excretion (K+) at a time period of 0-5 hr after administration of 5 mg/kg dose.
Rattus norvegicus [32] = experiment: Urine volumes in Sprague-Dawley rats was determined at time period of 0-5 hours at 3 mg/kg; type: functional; in short: as §1
Rattus norvegicus [33] = experiment: Compound was evaluated for diuretic activity determined by the ability to induce electrolytic excretion (Cl-) at a time period of 0-24 hr for dose 81 mg/kg; type: functional, Urine; in short: as §1
Rattus norvegicus [34] = experiment: Urine volumes was determined at time period of 0-5 hours for dose 9 mg/kg; type: functional; in short: as §2
Rattus norvegicus [35] = experiment: Urine volumes was determined in Sprague-Dawley rats was determined at time period of 0-5 hours at 9 mg/kg; type: functional; in short: as §1
Rattus norvegicus [36] = experiment: Urine volumes in Sprague-Dawley rats was determined at time period of 0-5 hours at 27 mg/kg; type: functional; in short: as §1
Canis familiaris [37] = experiment: Diuretic activity in mongrel dog was determined by the ability of compound to induce electrolytic excretion (CL-) at a time period of 0-5 hr after administration of 5 mg/kg dose.
Rattus norvegicus [38] = experiment: Urine volumes was determined at time period of 0-5 hours for dose 27 mg/kg; type: functional; in short: as §2

SMILES | Diuretic effect (Rattus norvegicus [1]) | Diuretic effect (Rattus norvegicus [2]) | Diuretic effect (Rattus norvegicus [3]) | Diuretic effect (Rattus norvegicus [4]) | Diuretic effect (Rattus norvegicus [5]) | Diuretic effect (Rattus norvegicus [6]) | Diuretic effect (Rattus norvegicus [7]) | Diuretic effect (Rattus norvegicus [9]) | Diuretic effect (Rattus norvegicus [12]) | Diuretic effect (Rattus norvegicus [13]) | Diuretic effect (Rattus norvegicus [14]) | Diuretic effect (Rattus norvegicus [16]) | Diuretic effect (Rattus norvegicus [17]) | Diuretic effect (Rattus norvegicus [18]) | Diuretic effect (Rattus norvegicus [19]) | Diuretic effect (Rattus norvegicus [20]) | Diuretic effect (Rattus norvegicus [21]) | Diuretic effect (Rattus norvegicus [22]) | Diuretic effect (Rattus norvegicus [23]) | Diuretic effect (Rattus norvegicus [24]) | further results
CN(C)c1nc(N)c(-c2nc(N)[n+](C)o2)nc1Cl.[I-] | 224 | 185 | 2 | 56 | 100 | 209 | 5 | 299 | 35 | 114 | 97 | 55 | 154 | 153 | 60 | 6 | 389 | 95 | 62 | 68 | Urine volume (Rattus norvegicus [8]): 31 mL; Urine volume (Rattus norvegicus [10]): 29 mL; Diuretic effect (Rattus norvegicus [11]): 322; Urine volume (Rattus norvegicus [15]): 27 mL; Urine volume (Rattus norvegicus [25]): 26 mL; Diuretic effect (Rattus norvegicus [26]): 169; Diuretic effect (Rattus norvegicus [27]): 2; Diuretic effect (Rattus norvegicus [28]): 37
CN(C)c1nc(N)c(-c2nc(N)no2)nc1Cl | 258 | 202 | 2 | 63 | 107 | 270 | 1 | 341 | 48 | 97 | 83 | 64 | 108 | 170 | 88 | 1 | 352 | 57 | 82 | 53 | Urine volume (Rattus norvegicus [29]): 30 mL; Diuretic effect (Canis familiaris [30]): 7.2; Diuretic effect (Canis familiaris [31]): 0.6; Urine volume (Rattus norvegicus [32]): 28 mL; Diuretic effect (Rattus norvegicus [33]): 267; Diuretic effect (Rattus norvegicus [34]): 7.2; Urine volume (Rattus norvegicus [35]): 32 mL; Urine volume (Rattus norvegicus [36]): 31 mL; Diuretic effect (Canis familiaris [37]): 3; Diuretic effect (Rattus norvegicus [26]): 200; Diuretic effect (Rattus norvegicus [38]): 0.6; Diuretic effect (Rattus norvegicus [27]): 2; Diuretic effect (Rattus norvegicus [28]): 40
